Assay results reported in ChEMBL document CHEMBL3259611, “Suppression of inflammatory responses by handelin, a guaianolide dimer from Chrysanthemum boreale, via downregulation of NF-κB signaling and pro-inflammatory cytokine production” (J Nat Prod, 2014).

Tests used:
RAW264.7 [1] = assay: Antiinflammatory activity in mouse RAW264.7 cells assessed as inhibition of LPS-induced COX2 mRNA expression at 40 uM after 5 hrs by RT-PCR analysis relative to control; type: functional
How it was run: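 RAW 264.7 cells exposed to 1 μg/mL LPS with or without compound for 5 h. Total RNA was analysed by RT-PCR: 25−30 cycles with annealing at 55 °C. Products were separated on 2% agarose gel with SYBR-Safe staining. Experiments in triplicate.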

[2] = target: Transcription factor p65 (Mus musculus) (UniProt Q04207); assay: Inhibition of LPS-induced NFkappaB P65 protein nuclear translocation in mouse RAW264.7 cells at 20 uM after 30 mins by Western blotting analysis relative to control; type: cell-based
How it was run: (§1)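 Macrophages were exposed to compound for 30 min before LPS stimulation, with proteins extracted 30 min later. Nuclear extracts were prepared in Tris/KCl/NP-40 lysis buffer, then 420 mM NaCl buffer, and the cytosolic fraction was kept for IκB-α. Western blot on PVDF with ECL detection. Tests in triplicate; representative of three separate experiments.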

RAW264.7 [3] = assay: Inhibition of LPS-induced NFkappaB transcriptional activity in mouse RAW264.7 cells assessed as reduction of phosphorylated IkappaB-alpha level at 20 uM after 30 mins by Western blotting analysis relative to control; type: cell-based; how it was run: as §1
RAW264.7 [4] = assay: Antiinflammatory activity in mouse RAW264.7 cells assessed as inhibition LPS-induced IL-1beta mRNA expression at 20 uM after 4 hrs by RT-PCR analysis relative to control; type: functional
How it was run: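 RAW 264.7 cells stimulated with LPS (1 μg/mL) with or without compound for 4 h. Total RNA was isolated and cytokine mRNA was analysed by RT-PCR: 94 °C 4 min, then 25−30 cycles of 94/55/72 °C for 30 s each, then 72 °C 5 min. Products were run on 2% agarose and stained with SYBR-Safe. Triplicate, representative of three experiments.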

JNK1/JNK2 (Mus musculus) = JNK1/JNK2 (Mus musculus) (UniProt Q91Y86+Q9WTU6); assay: Inhibition LPS-induced JNK1/2 phosphorylation at Thr183/[…] in mouse RAW264.7 cells at 40 uM administered 30 mins prior to LPS challenge measured after 30 mins by Western blotting analysis; type: cell-based
How it was run: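 RAW 264.7 cells pretreated with compound for 30 min, then stimulated with LPS for an additional 30 min. Lysates resolved by 6−15% SDS-PAGE and blotted to PVDF. Primary antibodies were applied overnight at 4 °C and secondary antibodies for 2 h at room temperature. Detection by ECL. Tests in triplicate; blots representative of three separate experiments.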

[5] = target: Mitogen-activated protein kinase 1 and 3 (ERK2 and ERK1) (Mus musculus) (UniProt P63085+Q63844); assay: Inhibition LPS-induced ERK1/2 phosphorylation at Thr202/Tyr204 in mouse RAW264.7 cells at 20 uM administered 30 mins prior to LPS challenge measured after 30 mins by Western blotting analysis; type: cell-based
How it was run: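 RAW 264.7 cells pretreated with compound for 30 min, then stimulated with LPS for 30 min. Protein extracts were Western blotted for phosphorylated ERK and JNK (SDS-PAGE, PVDF, ECL detection).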

Transcription factor p65 (Mus musculus), sequence (Q04207 whole entry): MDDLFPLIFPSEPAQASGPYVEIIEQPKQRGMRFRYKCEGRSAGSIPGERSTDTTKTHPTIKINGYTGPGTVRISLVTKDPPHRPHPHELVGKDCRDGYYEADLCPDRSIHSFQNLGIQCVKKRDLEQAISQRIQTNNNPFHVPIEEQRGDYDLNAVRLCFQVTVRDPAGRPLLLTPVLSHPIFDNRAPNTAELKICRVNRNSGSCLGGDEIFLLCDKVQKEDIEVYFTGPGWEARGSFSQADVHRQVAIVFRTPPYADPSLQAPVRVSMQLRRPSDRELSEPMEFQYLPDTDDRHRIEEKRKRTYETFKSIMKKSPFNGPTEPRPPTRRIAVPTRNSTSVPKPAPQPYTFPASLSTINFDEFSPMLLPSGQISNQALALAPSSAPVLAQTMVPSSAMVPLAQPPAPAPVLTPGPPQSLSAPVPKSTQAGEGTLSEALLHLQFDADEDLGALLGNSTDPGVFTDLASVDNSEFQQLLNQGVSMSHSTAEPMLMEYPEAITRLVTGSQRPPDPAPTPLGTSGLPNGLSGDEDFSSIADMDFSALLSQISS
Mitogen-activated protein kinase 1 and 3 (ERK2 and ERK1) (Mus musculus), sequence (P63085 whole entry, looked up): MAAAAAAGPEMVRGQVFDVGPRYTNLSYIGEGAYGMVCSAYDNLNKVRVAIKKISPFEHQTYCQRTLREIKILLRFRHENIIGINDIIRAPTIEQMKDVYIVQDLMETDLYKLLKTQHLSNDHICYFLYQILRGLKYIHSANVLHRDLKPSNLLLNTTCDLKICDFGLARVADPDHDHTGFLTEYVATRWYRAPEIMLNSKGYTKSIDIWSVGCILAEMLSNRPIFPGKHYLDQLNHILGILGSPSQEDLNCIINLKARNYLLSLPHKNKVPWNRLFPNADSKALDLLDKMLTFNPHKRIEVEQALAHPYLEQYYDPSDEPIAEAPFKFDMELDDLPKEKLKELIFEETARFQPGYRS
Mitogen-activated protein kinase 1 and 3 (ERK2 and ERK1) (Mus musculus), sequence (Q63844 whole entry, looked up): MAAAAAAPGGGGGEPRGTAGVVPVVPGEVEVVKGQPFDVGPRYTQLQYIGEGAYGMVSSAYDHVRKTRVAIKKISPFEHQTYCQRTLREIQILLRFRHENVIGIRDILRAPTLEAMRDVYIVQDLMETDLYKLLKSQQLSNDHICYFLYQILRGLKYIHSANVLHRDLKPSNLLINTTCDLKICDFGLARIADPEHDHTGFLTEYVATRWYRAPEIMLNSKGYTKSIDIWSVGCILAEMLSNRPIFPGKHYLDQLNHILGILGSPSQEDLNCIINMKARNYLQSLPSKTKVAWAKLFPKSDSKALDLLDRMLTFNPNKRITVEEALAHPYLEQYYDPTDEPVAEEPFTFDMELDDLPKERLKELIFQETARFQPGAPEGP
JNK1/JNK2 (Mus musculus), sequence (Q91Y86 whole entry, looked up): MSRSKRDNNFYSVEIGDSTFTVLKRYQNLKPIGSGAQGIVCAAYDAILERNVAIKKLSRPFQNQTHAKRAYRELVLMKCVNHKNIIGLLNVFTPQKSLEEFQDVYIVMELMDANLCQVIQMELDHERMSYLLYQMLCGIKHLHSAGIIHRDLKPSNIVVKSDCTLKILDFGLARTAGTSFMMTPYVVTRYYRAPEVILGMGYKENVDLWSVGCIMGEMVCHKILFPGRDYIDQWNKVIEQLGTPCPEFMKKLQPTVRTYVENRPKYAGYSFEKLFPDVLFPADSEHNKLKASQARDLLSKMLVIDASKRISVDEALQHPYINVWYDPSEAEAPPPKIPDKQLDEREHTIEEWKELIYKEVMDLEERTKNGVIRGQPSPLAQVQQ
JNK1/JNK2 (Mus musculus), sequence (Q9WTU6 whole entry, looked up): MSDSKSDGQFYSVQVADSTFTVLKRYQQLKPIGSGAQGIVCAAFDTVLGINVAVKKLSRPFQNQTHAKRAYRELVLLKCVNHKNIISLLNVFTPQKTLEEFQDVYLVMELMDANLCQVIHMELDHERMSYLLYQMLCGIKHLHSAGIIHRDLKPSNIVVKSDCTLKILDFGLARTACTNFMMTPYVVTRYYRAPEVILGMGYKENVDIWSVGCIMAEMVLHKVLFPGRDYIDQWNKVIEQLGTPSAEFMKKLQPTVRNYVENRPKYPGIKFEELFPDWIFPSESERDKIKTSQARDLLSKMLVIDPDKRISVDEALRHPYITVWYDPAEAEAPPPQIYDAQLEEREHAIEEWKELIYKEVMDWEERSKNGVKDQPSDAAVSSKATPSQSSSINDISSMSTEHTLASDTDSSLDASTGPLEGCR

`C=C1C(=O)O[C@@H]2[C@@H]3[C@@]4(C=C[C@@]3(C)[C@]3(C4)C(=O)O[C@@H]4[C@H]5C(C)=CC[C@H]5[C@](C)(O)C[C@H](OC(C)=O)[C@H]43)[C@](C)(O)CC[C@@H]12` was tested, and the “fold change (FC)” value (RAW264.7 [1]) was 0.22, the fold change (FC) [2] was 0.63 and the fold change (FC) (RAW264.7 [3]) was 0.55. The “fold change (FC)” value (RAW264.7 [4]) was 0.79, the fold change (FC) (JNK1/JNK2 (Mus musculus)) was 0.24 and the fold change (FC) [5] was 0.79.
